Dynein cargo inh: dynein cargo transport inhibition; 3617.4 mouse cells, GR-EGFP nuclear translocation imaging; test concentration mostly 20 µM; stimulated with dexamethasone, 1 µM; hits give low values; z-score, hits read low; actives 0.47% (n = 220,000); AID 1381;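 active means plate z-score of nuclear minus cytoplasmic receptor signal below a set negative limit, without overly bright fluorescence or cell loss, cut at about -3.5 in these data, passing the limit was not always enough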;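 further: z-score of nuclear minus cytoplasmic ring GR-EGFP intensity difference per well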
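Also added: dexamethasone, 1.0 µM final. Medium: tet-free, stripped-serum medium. Detection: fixed, Hoechst-stained cells imaged at 10x for EGFP. Read-out: nuclear-to-cytoplasmic GR-EGFP distribution per well. Times: induction 48 h, compound 1 h, agonist 30 min.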
Mdm2 ligase inh: blocks human Mdm2 ubiquitin ligase activity | cell-based MDM2 ubiquitination luciferase reporter, 2 h; 0 = plate control, 100 = twice control, blank-subtracted | signal enhancement, % at 5 µM | Q00987 | actives 0.11% (n = 210,000);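 active means signal enhancement of 30% or more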;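 further: luminescence tracks abundance of the self-degrading MDM2-luciferase fusion protein; higher signal means inhibition of MDM2 E3 ligase activity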
Target sequence (Q00987 whole entry, looked up, the tested form may be a part): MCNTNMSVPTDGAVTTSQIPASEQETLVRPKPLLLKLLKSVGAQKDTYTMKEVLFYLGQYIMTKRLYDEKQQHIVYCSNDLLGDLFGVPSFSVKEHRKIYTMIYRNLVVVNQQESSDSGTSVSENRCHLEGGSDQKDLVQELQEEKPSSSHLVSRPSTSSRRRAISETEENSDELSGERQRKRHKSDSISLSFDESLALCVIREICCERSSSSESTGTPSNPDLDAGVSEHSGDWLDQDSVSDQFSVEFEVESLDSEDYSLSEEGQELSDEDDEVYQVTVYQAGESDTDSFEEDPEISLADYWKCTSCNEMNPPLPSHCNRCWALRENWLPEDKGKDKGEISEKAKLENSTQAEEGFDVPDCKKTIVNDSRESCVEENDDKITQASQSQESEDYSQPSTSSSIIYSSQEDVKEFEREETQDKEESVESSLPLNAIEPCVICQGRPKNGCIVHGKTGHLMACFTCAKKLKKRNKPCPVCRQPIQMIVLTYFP
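test system = mammalian cells stably expressing self-ubiquitinating, self-degrading MDM2 E3–luciferase fusion | quantity = 2000 cells/well | incubation = cell settling 4 h, compound treatment 2 h, both 37 °C | signal = luminescence with SteadyLite reagent, 15 min at room temperature | evaluation = % enhancement relative to plate controls after blank subtraction | benchmarks = plate controls and plate blanks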
TNF necrop inh: inhibitors of TNF-alpha induced necroptosis in Jurkat FADD-/- cells; AID 463075; actives 0.068% (n = 220,000); Jurkat FADD-/- TNF necroptosis rescue, ATP luminescence, 24 h; 0 = TNF only, 100 = no-TNF cells; activation (protection from cell death), % at 10 µM;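 active means activation, meaning protection from cell death, of at least 50% relative to plate controls; inactive means activation below 50%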;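 further: necroptosis triggered by 40 ng/mL TNF-alpha added together with compound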
zVAD death inh: L929 zVAD cell death inhibition; L929 zVAD necroptosis rescue, ATP luminescence, 24 h; with zVAD 60 µM; viability rescue, % at 10 µM; actives 0.38% (n = 220,000);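 active means activation, scaled between plate controls, above about 75%, limit read from the data; inactive means activation under that limit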;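 further: 0% = zVAD with DMSO and 100% = DMSO alone without zVAD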
Autophagy HCS: modulators of autophagy; calls only at 10 µM (by protocol); MEF GFP-LC3 puncta imaging; test concentration mostly 10 µM; actives 0.98% (n = 190,000);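 active means percentage of spot-positive cells more than 3 SD above its plate mean, without a fluorescence outlier flag or 80% toxicity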;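 further: spot-positive cell cutoff set from DMSO-treated cells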
* marks the source's active call; other numbers are inactive results. Hits are enriched below; roughly 1.8% of the tested compounds scored in any of these assays.

CC(C)N1CCc2c(sc(NC(=O)c3ccc(S(=O)(=O)N4CCc5ccccc54)cc3)c2C(N)=O)C1 was read as Dynein cargo inh -2.4, Mdm2 ligase inh -14, TNF necrop inh -4, zVAD death inh 1 and Autophagy HCS active.
For CC(C)(C)c1ccc(NC(=O)Cn2cnc3cc([N+](=O)[O-])ccc3c2=O)cc1 the results were Dynein cargo inh 0.33, Mdm2 ligase inh -1, TNF necrop inh 2, zVAD death inh 75 and Autophagy HCS active.
`O=C(O)CNC(=O)CC1S/C(=N/N=C2/NC(=O)CS2)NC1=O` (stereo unspecified) gave Dynein cargo inh -0.82, Mdm2 ligase inh -21, TNF necrop inh 0, zVAD death inh 0 and Autophagy HCS inactive.
Screening Cn1cccc1/C=C1\SC(=S)N(NC(=O)c2ccccc2Cl)C1=O returned Dynein cargo inh -0.13, Mdm2 ligase inh 4, TNF necrop inh 1, zVAD death inh 1 and Autophagy HCS inactive.
`COC(=O)C1=C(C(=O)OC)[C@@H]2N(C)c3ccc(OC)cc3[C@@]23C[C@@H](C(=O)OC)N=C3N1` gave Dynein cargo inh -0.13, Mdm2 ligase inh 36*, TNF necrop inh 1 and zVAD death inh 1.
`Cc1ccnn1CCC(=O)O` gave Dynein cargo inh -0.6, Mdm2 ligase inh -13, TNF necrop inh 2 and zVAD death inh 1.
O=C(NNc1c(Cl)cccc1Cl)C1CCC1 was read as Dynein cargo inh 0.11, Mdm2 ligase inh 6, TNF necrop inh 75* and zVAD death inh 6.
CN(Cc1cn(-c2ccccc2)nc1-c1ccc(Cl)cc1)C(=O)CCC(=O)O was read as Dynein cargo inh -0.9, Mdm2 ligase inh -7, TNF necrop inh 2, zVAD death inh 1 and Autophagy HCS inactive.
For CN(C)/C=C(/C(=O)c1ccccc1)n1cncn1 the results were Dynein cargo inh -0.81, Mdm2 ligase inh -1, TNF necrop inh 0, zVAD death inh 0 and Autophagy HCS inactive.
For CCSc1ccccc1C(=O)n1nnc2ccccc21 the results were Dynein cargo inh -4*, Mdm2 ligase inh -9, TNF necrop inh -7, zVAD death inh 0 and Autophagy HCS inactive.
S=C(NC1CCCCCC1)NC1CCCC1 was read as Dynein cargo inh -0.82, Mdm2 ligase inh 8, TNF necrop inh -7, zVAD death inh 1 and Autophagy HCS active.
Cc1ccc(OCC(=O)NCCc2c[nH]c3ccccc23)cc1 was read as Dynein cargo inh -0.48, Mdm2 ligase inh 9, TNF necrop inh 1, zVAD death inh 4 and Autophagy HCS inactive.
`NC(=NC(=O)c1ccccc1)N1N=CCC1c1ccccc1` (stereo unspecified) gave Dynein cargo inh 0.12, Mdm2 ligase inh -4, TNF necrop inh -1, zVAD death inh 1 and Autophagy HCS inactive.
For NC(=O)c1ccc(N=Cc2ccc([N+](=O)[O-])s2)cc1 the results were Dynein cargo inh -4*, Mdm2 ligase inh 3, TNF necrop inh 15, zVAD death inh -1 and Autophagy HCS inactive.
CCOC(=O)N1CCN(Cc2nc(N)nc(Nc3ccc(C)cc3C)n2)CC1 was read as Dynein cargo inh 0.89, Mdm2 ligase inh -3, TNF necrop inh 0, zVAD death inh 0 and Autophagy HCS inactive.
For COc1ccc(O)c(/C=N/NC(=S)Nc2cccc(S(=O)(=O)N(C)C)c2)c1 the results were Dynein cargo inh 1.7, Mdm2 ligase inh -3, TNF necrop inh -4, zVAD death inh 3 and Autophagy HCS active.
Cc1cccc(C)c1NC(=O)COC(=O)c1c2c(nc3ccccc13)/C(=C\c1ccc3c(c1)OCO3)CCC2 was read as Dynein cargo inh -0.11, Mdm2 ligase inh -14, TNF necrop inh 4, zVAD death inh 33 and Autophagy HCS active.
`Clc1ccc2noc(-c3ccccc3)c2c1` gave Dynein cargo inh 0.0051, Mdm2 ligase inh -1, TNF necrop inh -2, zVAD death inh -1 and Autophagy HCS inactive.
